From ChEMBL document CHEMBL1806443, “Novel imidazo[4,5-b]pyridine and triaza-benzo[c]fluorene derivatives: synthesis, antiproliferative activity and DNA binding studies” (Eur J Med Chem, 2011)
Calls of active or inactive are those of the source. No cut-off for these calls is given here.

Legend:
[1] = system: MIA PaCa-2; assay: Cell cycle arrest in human MIAPaCa2 cells assessed as accumulation at G1 phase at 1 uM after 48 hrs by propidium iodide staining based flow cytometeric analysis (reference value: 65.2 +/- 1.9%); type: functional
[2] = system: SW-620; assay: Cell cycle arrest in human SW620 cells assessed as accumulation at G1 phase at 1 uM after 48 hrs by propidium iodide staining based flow cytometeric analysis (reference value: 52.7 +/- 0.9%); type: functional
[3] = system: HeLa; assay: Antiproliferative activity against human HeLa cells at 0.1 to 10 uM after 72 hrs by MTT assay; type: functional, cell-based
How it was run: (§1)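 Monolayer cells in DMEM with 10% FBS, 2 mM L-glutamine, penicillin and streptomycin at 37 °C, 5% CO2. Seeded at 3000-6000 cells/well by doubling time on day 0. Five 10-fold dilutions (0.01–100 µM) were added and incubated 72 h. MTT read-out, converted to percentage growth. IC50 by linear regression between bracketing concentrations. Quadruplicate points, three independent experiments, ANOVA/Tukey p<0.05.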

[4] = system: WI-38; assay: Antiproliferative activity against human WI38 cells at 0.1 to 10 uM after 72 hrs by MTT assay; type: cell-based; settings: wi-38, 72 h; how it was run: as §1
[5] = system: MIA PaCa-2; assay: Cell cycle arrest in human MIAPaCa2 cells assessed as accumulation at G2/M phase at 1 uM after 24 hrs by propidium iodide staining based flow cytometeric analysis (reference value: 19.5 +/- 3.9%); type: functional
[6] = system: SW-620; assay: Cell cycle arrest in human SW620 cells assessed as accumulation at subG1 phase at 1 uM after 24 hrs by propidium iodide staining based flow cytometeric analysis (reference value: 18 +/- 1%); type: functional
[7] = system: MIA PaCa-2; assay: Cell cycle arrest in human MIAPaCa2 cells assessed as accumulation at S phase at 10 uM after 48 hrs by propidium iodide staining based flow cytometeric analysis (reference value: 20.5 +/- 0.2%); type: functional
[8] = system: MCF7; assay: Cytostatic activity against human MCF7 cells at 1 to 10 uM after 72 hrs by MTT assay; type: functional, cell-based
How it was run: (§2)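 Monolayers in DMEM with 10% FBS, 2 mM L-glutamine, penicillin and streptomycin (37 °C, 5% CO2) were seeded at 3000–6000 cells/well on day 0. Five 10-fold dilutions (0.01–100 µM) were added, followed by 72-h incubation and MTT read-out. Absorbances were converted to percentage growth by the NIH formulae. Each point was run in quadruplicate in three experiments; ANOVA with Tukey test.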

[9] = system: MIA PaCa-2; assay: Induction of apoptosis in human MIAPaCa2 cells assessed as morphological change at 10 uM after 24 to 48 hrs by microscopic analysis; type: functional, cell-based
How it was run: (§3)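 Cells were seeded at 3 × 10^4 per well and exposed 24 h later to 1, 5 or 10 µM for 24 and 48 h. Apoptotic morphology (cell shrinkage, chromatin condensation) was scored by inverted light microscopy at 200× magnification.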

[10] = system: Nucleic Acid; assay: Binding affinity to calf thymus DNA assessed as appearance of weak, negative induced CD band at 337 nm wavelength by circular dichroism spectroscopy; type: nucleic-acid assay; settings: Bos taurus
How it was run: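 CD spectra of ct-DNA (1.0 × 10^-5 mol dm^-3, as phosphate) titrated with compound at 25 °C. Sodium cacodylate buffer pH 7.0, I = 0.05 mol dm^-3, 1 cm quartz cuvette. DNA band (~274–275 nm) and induced bands above 300 nm followed versus r = [compound]/[ct-DNA].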

[11] = system: MIA PaCa-2; assay: Cell cycle arrest in human MIAPaCa2 cells assessed as accumulation at subG1 phase at 1 uM after 24 hrs by propidium iodide staining based flow cytometeric analysis (reference value: 48.7 +/- 0.7%); type: functional
[12] = system: Nucleic Acid; assay: Binding affinity to calf thymus DNA assessed as change in melting temperature at compound to polynucleotide ratio of 0.1 by UV-VIS spectroscopic analysis; type: nucleic-acid assay; settings: Bos taurus
How it was run: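 ct-DNA alone or with compound at set r = [compound]/[polynucleotide], in cacodylate buffer pH 7.0, I = 0.05 mol dm^-3. Absorbance at 260 nm followed against temperature, ligand absorbance subtracted, curves normalized. Tm is the transition midpoint, from the first-derivative maximum or by tangent method. ΔTm = Tm(complex) − Tm(free DNA), mean of ≥2 runs, error ±0.5 °C.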

[13] = system: MIA PaCa-2; assay: Cell cycle arrest in human MIAPaCa2 cells assessed as accumulation at G2/M phase at 10 uM after 24 hrs by propidium iodide staining based flow cytometeric analysis (reference value: 19.5 +/- 3.9%); type: functional
[14] = system: MIA PaCa-2; assay: Cell cycle arrest in human MIAPaCa2 cells assessed as accumulation at subG1 phase at 5 uM after 48 hrs by propidium iodide staining based flow cytometeric analysis (reference value: 46.8 +/- 0.7%); type: functional
[15] = system: MIA PaCa-2; assay: Cell cycle arrest in human MIAPaCa2 cells assessed as accumulation at S phase at 1 uM after 48 hrs by propidium iodide staining based flow cytometeric analysis (reference value: 20.5 +/- 0.2%); type: functional
[16] = system: SW-620; assay: Cytostatic activity against human SW620 cells at 1 to 10 uM after 72 hrs by MTT assay; type: functional, cell-based; how it was run: as §2
[17] = system: SW-620; assay: Cell cycle arrest in human SW620 cells assessed as accumulation at G1 phase at 1 uM after 24 hrs by propidium iodide staining based flow cytometeric analysis (reference value: 29.3 +/- 1.5%); type: functional
[18] = system: MIA PaCa-2; assay: Cell cycle arrest in human MIAPaCa2 cells assessed as accumulation at G1 phase at 10 uM after 48 hrs by propidium iodide staining based flow cytometeric analysis (reference value: 65.2 +/- 1.9%); type: functional
[19] = system: MIA PaCa-2; assay: Cell cycle arrest in human MIAPaCa2 cells assessed as accumulation at G1 phase at 10 uM after 24 hrs by propidium iodide staining based flow cytometeric analysis (reference value: 51.2 +/- 2.7%); type: functional
[20] = system: SW-620; assay: Cell cycle arrest in human SW620 cells assessed as accumulation at G2/M phase at 5 uM after 24 hrs by propidium iodide staining based flow cytometeric analysis (reference value: 22.3 +/- 2.9%); type: functional
[21] = system: SW-620; assay: Cell cycle arrest in human SW620 cells assessed as accumulation at G2/M phase at 10 uM after 48 hrs by propidium iodide staining based flow cytometeric analysis (reference value: 16.1 +/- 0.9%); type: functional
[22] = system: MIA PaCa-2; assay: Cell cycle arrest in human MIAPaCa2 cells assessed as accumulation at S phase at 5 uM after 48 hrs by propidium iodide staining based flow cytometeric analysis (reference value: 20.5 +/- 0.2%); type: functional
[23] = system: SW-620; assay: Cell cycle arrest in human SW620 cells assessed as accumulation at subG1 phase at 1 uM after 48 hrs by propidium iodide staining based flow cytometeric analysis (reference value: 29.1 +/- 1.1%); type: functional
[24] = system: SW-620; assay: Induction of apoptosis in human SW620 cells assessed as morphological changes after 24 to 48 hrs by microscopic analysis; type: functional, cell-based; how it was run: as §3
[25] = system: MIA PaCa-2; assay: Cell cycle arrest in human MIAPaCa2 cells assessed as accumulation at S phase at 5 uM after 24 hrs by propidium iodide staining based flow cytometeric analysis (reference value: 29.2 +/- 4.2%); type: functional

## Cl.c1cnc2nc3ccc4ccc(C5=NCCN5)cc4n3c2c1
[1]
  Activity: 42.4%
[2]
  Activity: 35.1%
[3]
  Activity: Active
[4]
  Activity: Toxic
[5]
  Activity: 21.3%
[6]
  Activity: 14.3%
[7]
  Activity: 56.9%
[8]
  Activity: Active
[9]
  Activity: Active
[10]
  Activity: Active
[11]
  Activity: 57.8%
[12]
  ΔTm: 2.7 °C
[13]
  Activity: 18.3%
[14]
  Activity: 56.6%
[15]
  Activity: 34.6%
[16]
  Activity: Active
[17]
  Activity: 54.3%
[18]
  Activity: 26.1%
[19]
  Activity: 52.4%
[20]
  Activity: 2.1%
[21]
  Activity: 18.2%
[22]
  Activity: 36.8%
[23]
  Activity: 25.4%
[24]
  Activity: Dose-dependent effect
[25]
  Activity: 59.3%
